Data published in PubChem BioAssay.
Calls of active or inactive are those of the source.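 How the source made its calls, unless noted: active means NADPH fluorescence slope more negative than the mean of all samples by about 3 SD, 99.7% confidence; inactive means the rest.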

How the values were obtained:
[1] = inhibitors of TNFa-induced NFkB p65 translocation, primary screen, imaging, HUVEC, MLSMR starter and 10KST1 sets (AID 438;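 active means inhibition above 20% together with a positive visual image hit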;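 further: compound added about 3h40 before a 20 min TNFalpha stimulation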;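 on inhibition: signal is the nuclear over cytoplasmic p65 intensity ratio per well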); conditions: HUVEC TNFa-induced p65 nuclear translocation; cell count: measured here: nuclei count (cytotoxicity indicator), at 2.08 µM unless noted; inhibition: at 2 µM, stronger effect = higher value unless noted
[2] = reduction of polyQ htt aggregates in cells – imaging, exon1htt(103Q)mCFP cells, high-content imaging, primary screen (AID 483;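 active means visual image review flags a hit and inhibition of aggregation exceeds 20%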;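 further: compound exposure lasted 3 days before fixation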;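 on nuclei count: percent of the per-plate median nuclei count of sample wells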); conditions: exon1htt(103Q)mCFP cell line, aggregate imaging, at 2 µM; inhibition of aggregation: stronger effect = higher value; nuclei count: measured here: cell count, toxicity
[3] = endothelial E-selectin expression blockers – imaging, HUVEC, immunofluorescence, MLSMR starter and 10KST1 sets, primary screen (AID 487;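 active means visually confirmed hit in the image check and inhibition above 20%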;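 on inhibition: signal is fraction of cell area covered by stained E-selectin grains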;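 on nuclei count: 100% = median nuclei count of all wells on the same plate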); conditions: HUVEC TNFalpha-induced E-selectin immunofluorescence imaging, at 2 µM; inhibition: stronger effect = higher value; nuclei count: measured here: cell number, toxicity
[4] = target: Voltage-gated potassium channel subunit beta-2 (Rattus norvegicus) (UniProt P62483); assay: inhibitors of rat Kvbeta2 reductase activity – biochemical, NADPH fluorescence, primary screen (AID 622;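 active means fluorescence slope higher than the sample average by over 3 SD, cut at about -0.22 in these data, passing the limit was not always enough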;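 further: slope of raw intensity against log time taken from 70 to 1610 s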); conditions: recombinant KvBeta, 4-cyanobenzaldehyde reduction, at 10 µM, stronger effect = higher value
Voltage-gated potassium channel subunit beta-2 (Rattus norvegicus), sequence (P62483 whole entry, looked up): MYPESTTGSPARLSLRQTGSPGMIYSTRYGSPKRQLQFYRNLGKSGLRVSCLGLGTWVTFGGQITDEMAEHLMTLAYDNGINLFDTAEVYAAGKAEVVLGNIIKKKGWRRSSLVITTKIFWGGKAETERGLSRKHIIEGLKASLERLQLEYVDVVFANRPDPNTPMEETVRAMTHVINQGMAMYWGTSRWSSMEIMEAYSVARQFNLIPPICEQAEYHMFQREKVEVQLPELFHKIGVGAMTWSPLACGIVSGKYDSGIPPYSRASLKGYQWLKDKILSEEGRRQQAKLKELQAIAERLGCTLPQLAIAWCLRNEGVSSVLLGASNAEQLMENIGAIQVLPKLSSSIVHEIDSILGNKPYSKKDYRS

[5] = target: Voltage-gated potassium channel subunit beta-2 (Rattus norvegicus) (UniProt P62483); assay: enhancers of rat Kvbeta2 NADPH turnover – biochemical, NADPH fluorescence, primary screen (AID 623); conditions: Recombinant KvBeta, NADPH fluorescence decrease slope, 10 min; at 10 µM; stronger effect = lower value;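 further: fluorescence intensity change per second fitted from 20 to 320 s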
[6] = target: Muscarinic acetylcholine receptor M4 (Homo sapiens) (UniProt P08173); assay: M4-linked GIRK flux change, two-sided – cell-based, HEK293 M4/GIRK, thallium flux, BTC-AM, M4 allosteric agonist project, primary screen (AID 625;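 active means fluorescence slope after compound addition differing from the mean of all tested samples at 99.7% confidence, mostly higher but some lower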;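 further: thallium influx through GIRK channels coupled to M4 in HEK293 cells with BTC-AM dye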); conditions: at 10 µM, actives lie on both sides
Muscarinic acetylcholine receptor M4 (Homo sapiens), sequence (P08173 whole entry, looked up): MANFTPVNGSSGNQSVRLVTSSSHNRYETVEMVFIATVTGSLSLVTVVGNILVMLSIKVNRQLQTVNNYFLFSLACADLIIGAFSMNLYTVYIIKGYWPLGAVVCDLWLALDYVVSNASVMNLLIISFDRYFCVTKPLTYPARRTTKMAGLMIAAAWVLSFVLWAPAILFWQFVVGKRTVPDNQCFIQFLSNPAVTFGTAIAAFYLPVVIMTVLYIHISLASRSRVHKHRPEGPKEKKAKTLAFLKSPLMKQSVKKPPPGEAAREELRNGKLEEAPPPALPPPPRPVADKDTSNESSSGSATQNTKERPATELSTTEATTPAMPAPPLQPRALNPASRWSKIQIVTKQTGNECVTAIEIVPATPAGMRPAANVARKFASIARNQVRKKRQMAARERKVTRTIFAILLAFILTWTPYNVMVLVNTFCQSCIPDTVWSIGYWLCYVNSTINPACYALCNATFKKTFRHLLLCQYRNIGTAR
How it was run: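 Material: M4/GIRK1/GIRK2 stable HEK293 cell line. Medium: pH 7.3 thallium assay buffer. Dosing: single compound concentration, 10 µM final. Schedule: 1 h dye loading, 2 min kinetic read. Measured by: kinetic fluorescence with BTC-AM dye. Read-out: post-addition slope, 15–24 s, of baseline-normalized fluorescence. Benchmarks: carbachol and DMSO controls.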

[7] = blockers of RIG-like receptor reporter activation – cell-based, Sendai virus stimulus, luciferase, 10K MLSCN set, TLR/RLR signaling modifier project, primary screen (AID 602276;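 active means inhibition at or above 50% at 10 µM; inactive means inhibition below 50%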;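 further: firefly luciferase from ISG56 promoter only with Renilla not read in this screen; 0% = Sendai virus plus DMSO and 100% = medium plus DMSO without virus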); conditions: HEK293 RL24 IRF3 luciferase reporter, at 10 µM, stronger effect = higher value
[8] = TLR3 IRF3 reporter activation blockers – cell-based, poly I:C stimulus, luciferase, 10K MLSCN set, primary screen (AID 602277;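 active means inhibition of the reporter signal at or above 50%; inactive means inhibition below 50%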); conditions: HEK293-TLR3 RL24 IRF3 luciferase reporter, at 10 µM, stronger effect = higher value
[9] = loss of swimming-algae plug formation – whole organism, Chlamydomonas reinhardtii, WT vs cilia-less mutant, absorbance, 96-well, primary screen (AID 463189;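 active means inhibition at or above 50% relative to wild type and mutant plate controls; inactive means inhibition below 50%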;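 further: 0% = wild type cc124 cells in DMSO and 100% = ciliumless bld1 mutant cells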); conditions: Chlamydomonas reinhardtii gravitaxis, OD600 absorbance, 2 days; at 10 µM; stronger effect = higher value

Row | SMILES | cell count [1] | inhibition [1] | inhibition of aggregation [2] | nuclei count [2] | inhibition [3] | nuclei count [3] | fluorescence slope [4] | NADPH fluorescence slope [5] | fluorescence slope [6] | inhibition [7] | inhibition [8] | inhibition [9]
1 | O=C(Cn1c2c(c(-c3ccccc3Cl)cc1=O)CCC2)N1CCC2(CC1)OCCO2 | 861 | -5% (inactive) | -9% (inactive) | 107% | -175% (inactive) | 125% | -0.605 (inactive) | 9.7e-06 (inactive) | 0.00803 (inactive) | -8.12% (inactive) | -12.2% (inactive) | –
2 | Cc1cc(N2C(=O)C3CCCN3C2c2cccc(Cl)c2)no1 (stereo unspecified) | 465 | -3.9% (inactive) | 8.2% (inactive) | 97.3% | 28.8% (inactive) | 91.4% | -0.543 (inactive) | -2.7e-05 (inactive) | 0.00553 (inactive) | 13.2% (inactive) | 22.3% (inactive) | –
3 | Cn1c(C(=O)N2CCC3(CC2)OCCO3)cc2c(=O)n(C)c3ccccc3c21 | 551 | -0.2% (inactive) | 26.7% (inactive) | 104% | -17.8% (inactive) | 125% | -0.522 (inactive) | -5.9e-06 (inactive) | 0.00705 (inactive) | 13.8% (inactive) | 20.5% (inactive) | –
4 | CC(=O)N1CC(=O)Nc2ccc(Cl)cc2C1c1ccc(F)cc1 (stereo unspecified) | 416 | 20.8% (inactive) | -6.1% (inactive) | 103% | -45.1% (inactive) | 105% | -0.569 (inactive) | -1.5e-05 (inactive) | 0.00574 (inactive) | -2.3% (inactive) | -0.788% (inactive) | –
5 | NCC#Cc1ccccc1 | – | – | – | – | – | – | – | – | – | – | – | 1.68% (inactive)
6 | O=C(c1ccc(CS(=O)(=O)c2ccccc2)o1)N1CCC2(CC1)OCCO2 | 379 | 8% (inactive) | -2% (inactive) | 97% | -80.2% (inactive) | 107% | -0.523 (inactive) | -0.000178 (inactive) | 0.00484 (inactive) | -15.4% (inactive) | -9.63% (inactive) | –
7 | Oc1ccc(C2NCc3ccccc3-n3cccc32)cc1Cl (stereo unspecified) | 668 | -13.6% (inactive) | 35.1% (inactive) | 127% | -48.5% (inactive) | 110% | -0.46 (inactive) | -3.3e-05 (inactive) | 0.00669 (inactive) | 4.87% (inactive) | 23.9% (inactive) | –
8 | O=c1[nH]c(=O)n(Cc2ccccc2)c(O)c1C=NCCCO | 414 | -6.5% (inactive) | 24.4% (inactive) | 90.8% | -59% (inactive) | 128% | -0.52 (inactive) | -3e-05 (inactive) | 0.00467 (inactive) | 16.7% (inactive) | 16.9% (inactive) | –
9 | N#Cc1ccccc1Cn1cc(C(=O)c2ccco2)c2ccccc21 | 353 | 6% (inactive) | 23.1% (inactive) | 76.5% | -3.7% (inactive) | 80.5% | -0.254 (inactive) | -2.3e-05 (inactive) | 0.00586 (inactive) | 16.6% (inactive) | 15.1% (inactive) | –
10 | Cc1ccc(O)c(CN2CCN(c3ccccc3)CC2)c1 | 307 | 1% (inactive) | -4.7% (inactive) | 95.9% | -91.9% (inactive) | 120% | -0.202 (inactive) | -1.8e-05 (inactive) | 0.00457 (inactive) | 12% (inactive) | 15.6% (inactive) | –
11 | CC12CCCCC1=[N+]([O-])CN2O (stereo unspecified) | 725 | -10% (inactive) | -27.6% (inactive) | 99.9% | -15.8% (inactive) | 118% | -0.554 (inactive) | 1.5e-05 (inactive) | 0.0045 (inactive) | -0.121% (inactive) | 6.9% (inactive) | –
